According to ChEMBL document CHEMBL1255405 (Antimicrob Agents Chemother, 2010):

Tests used:
[1] = AUC (0 to infinity) in Papua new Guinean pregnant women at 450 mg/day, po administered as three divided doses by HPLC method; assay type: ADME, organism-based; design: dose 450 mg/day, time infinity, route oral; conditions: female, human, plasma
Method in brief: (§1)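 Papua New Guinean women in the second or third trimester of pregnancy (n=30) and age-matched nonpregnant women (n=30) took CQ 450 mg (8.5 mg/kg/day) as whole tablets with water once daily for 3 days, plus single-dose sulfadoxine-pyrimethamine, without fasting. Plasma was sampled from baseline to 72 h and on days 7–42. CQ and DECQ were measured by HPLC (UV 340 nm) and analysed by population PK modelling, with weight-allometric scaling expressed relative to F.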

[2] = (§2) Apparent oral clearance in Papua new Guinean women in second or third trimester of pregnancy using pharmacokinetic final covariate model at 450 mg/day, po administered as three divided doses in presence of sulfadoxine-pyrimethamine by HPLC method; assay type: ADME, organism-based; conditions: female, human, in vivo; method in brief: as §1
Homo sapiens [3] = experiment: as §2, with “Peripheral compartment volume of distribution” for “Apparent oral clearance”, “model assessed as monodesethychloroquine” for “model”; assay type: ADME, organism-based; conditions: in vivo; method in brief: as §1
Homo sapiens [4] = experiment: AUC (0 to infinity) in Papua new Guinean pregnant women assessed as monodesethychloroquine at 750 mg/day, po administered as three divided doses by HPLC method; assay type: ADME, organism-based, Plasma; design: dose 750 mg/day, time infinity, route oral; conditions: in vivo
Method in brief: (§3)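 Simulated values, not observed data. Final population PK model parameters were applied in NONMEM to hypothetical pregnant and nonpregnant women (n=1,000 each) generated with mvtnorm, with covariates such as weight drawn from the original subjects. Cmax, Tmax and AUC0-∞ of CQ and DECQ were derived for a range of plausible CQ regimens.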

Homo sapiens [5] = experiment: AUC (0 to infinity) in Papua new Guinean pregnant women assessed as monodesethychloroquine at 450 mg/day, po administered as three divided doses by HPLC method; assay type: ADME, organism-based, Plasma; design: dose 450 mg/day, route oral, time infinity; conditions: in vivo; method in brief: as §1
[6] = Cmax in Papua new Guinean pregnant women at 750 mg/day, po administered as three divided doses by HPLC method; assay type: ADME, organism-based; design: dose 750 mg/day, route oral; conditions: female, human, in vivo; method in brief: as §3
[7] = Cmax in Papua new Guinean pregnant women at 600 mg/day, po administered as three divided doses by HPLC method; assay type: ADME, organism-based; design: dose 600 mg/day, route oral; conditions: female, human, in vivo; method in brief: as §3
[8] = AUC (0 to infinity) in Papua new Guinean pregnant women at 600 mg/day, po administered as three divided doses by HPLC method; assay type: ADME, organism-based; design: dose 600 mg/day, time infinity, route oral; conditions: female, human, plasma; method in brief: as §3
Homo sapiens [9] = experiment: Peripheral compartment volume of distribution in Papua new Guinean women in second or third trimester of pregnancy using pharmacokinetic final covariate model at 450 mg/day, po administered as three divided doses in presence of sulfadoxine-pyrimethamine by HPLC method; assay type: ADME, organism-based; conditions: in vivo; method in brief: as §1
Homo sapiens [10] = experiment: Peripheral compartment volume of distribution in Papua new Guinean women in second or third trimester of pregnancy using pharmacokinetic base model assessed as monodesethychloroquine at 450 mg/day, po administered as three divided doses in presence of sulfadoxine-pyrimethamine by HPLC method; assay type: ADME, organism-based; conditions: in vivo; method in brief: as §1
Homo sapiens [11] = experiment: Cmax in Papua new Guinean pregnant women assessed as monodesethychloroquine at 600 mg/day, po administered as three divided doses by HPLC method; assay type: ADME, organism-based; design: dose 600 mg/day, route oral; conditions: in vivo; method in brief: as §3
Homo sapiens [12] = experiment: Central compartment volume of distribution in Papua new Guinean women in second or third trimester of pregnancy using pharmacokinetic final covariate model assessed as monodesethychloroquine at 450 mg/day, po administered as three divided doses in presence of sulfadoxine-pyrimethamine by HPLC method; assay type: ADME, organism-based; conditions: in vivo; method in brief: as §1
[13] = AUC (0 to infinity) in Papua new Guinean pregnant women at 750 mg/day, po administered as three divided doses by HPLC method; assay type: ADME, organism-based; design: dose 750 mg/day, route oral, time infinity; conditions: female, human, plasma; method in brief: as §3
Homo sapiens [14] = experiment: AUC (0 to infinity) in women assessed as monodesethychloroquine at 450 mg/day, po administered as three divided doses by HPLC method; assay type: ADME, organism-based, Plasma; design: dose 450 mg/day, route oral, time infinity; conditions: in vivo; method in brief: as §1
[15] = Apparent oral clearance in Papua new Guinean women in second or third trimester of pregnancy using pharmacokinetic base model at 450 mg/day, po administered as three divided doses in presence of sulfadoxine-pyrimethamine by HPLC method; assay type: ADME, organism-based; conditions: female, human, in vivo; method in brief: as §1
Homo sapiens [16] = experiment: Cmax in Papua new Guinean pregnant women assessed as monodesethychloroquine at 450 mg/day, po administered as three divided doses by HPLC method; assay type: ADME, organism-based; design: dose 450 mg/day, route oral; conditions: in vivo; method in brief: as §3
Homo sapiens [17] = experiment: Cmax in women assessed as monodesethychloroquine at 450 mg/day, po administered as three divided doses by HPLC method; assay type: ADME, organism-based; design: dose 450 mg/day, route oral; conditions: in vivo; method in brief: as §3
[18] = Cmax in Papua new Guinean pregnant women at 450 mg/day, po administered as three divided doses by HPLC method; assay type: ADME, organism-based; design: dose 450 mg/day, route oral; conditions: female, human, in vivo; method in brief: as §3
Homo sapiens [19] = experiment: Central compartment volume of distribution in Papua new Guinean women in second or third trimester of pregnancy using pharmacokinetic base model at 450 mg/day, po administered as three divided doses in presence of sulfadoxine-pyrimethamine by HPLC method; assay type: ADME, organism-based; conditions: in vivo; method in brief: as §1
Homo sapiens [20] = experiment: AUC (0 to infinity) in Papua new Guinean pregnant women assessed as monodesethychloroquine at 600 mg/day, po administered as three divided doses by HPLC method; assay type: ADME, organism-based, Plasma; design: dose 600 mg/day, time infinity, route oral; conditions: in vivo; method in brief: as §3
Homo sapiens [21] = experiment: Cmax in Papua new Guinean pregnant women assessed as monodesethychloroquine at 750 mg/day, po administered as three divided doses by HPLC method; assay type: ADME, organism-based; design: dose 750 mg/day, route oral; conditions: in vivo; method in brief: as §3
[22] = Cmax in women at 450 mg/day, po administered as three divided doses by HPLC method; assay type: ADME, organism-based; design: dose 450 mg/day, route oral; conditions: female, human, in vivo; method in brief: as §3
[23] = AUC (0 to infinity) in women at 450 mg/day, po administered as three divided doses by HPLC method; assay type: ADME, organism-based; design: dose 450 mg/day, time infinity, route oral; conditions: female, human, plasma; method in brief: as §1
Homo sapiens [24] = experiment: Peripheral compartment volume of distribution in Papua new Guinean women in second or third trimester of pregnancy using pharmacokinetic base model at 450 mg/day, po administered as three divided doses in presence of sulfadoxine-pyrimethamine by HPLC method; assay type: ADME, organism-based; conditions: in vivo; method in brief: as §1
Homo sapiens [25] = experiment: Central compartment volume of distribution in Papua new Guinean women in second or third trimester of pregnancy using pharmacokinetic base model assessed as monodesethychloroquine at 450 mg/day, po administered as three divided doses in presence of sulfadoxine-pyrimethamine by HPLC method; assay type: ADME, organism-based; conditions: in vivo; method in brief: as §1
Homo sapiens [26] = experiment: Central compartment volume of distribution in Papua new Guinean women in second or third trimester of pregnancy using pharmacokinetic final covariate model at 450 mg/day, po administered as three divided doses in presence of sulfadoxine-pyrimethamine by HPLC method; assay type: ADME, organism-based; conditions: in vivo; method in brief: as §1

AUC(0-inf) [1]: 35700 ng·h/mL | CL/F [2]: 488 mL/min | Vp/F (Homo sapiens [3]): 840 L | AUC (Homo sapiens [4]): 39793 ng·h/mL | AUC (Homo sapiens [5]): 23876 ng·h/mL | Cmax [6]: 494 ng/mL | Cmax [7]: 395 ng/mL | AUC(0-inf) [8]: 47500 ng·h/mL | Vp/F (Homo sapiens [9]): 5190 L | Vp/F (Homo sapiens [10]): 812 L | Cmax (Homo sapiens [11]): 185 ng/mL | Vc/F (Homo sapiens [12]): 40 L | AUC(0-inf) [13]: 59400 ng·h/mL | AUC (Homo sapiens [14]): 41255 ng·h/mL | CL/F [15]: 568 mL/min | Cmax (Homo sapiens [16]): 139 ng/mL | Cmax (Homo sapiens [17]): 186 ng/mL | Cmax [18]: 296 ng/mL | Vc/F (Homo sapiens [19]): 4160 L | AUC (Homo sapiens [20]): 31835 ng·h/mL | Cmax (Homo sapiens [21]): 232 ng/mL | Cmax [22]: 376 ng/mL | AUC(0-inf) [23]: 50000 ng·h/mL | Vp/F (Homo sapiens [24]): 5200 L | Vc/F (Homo sapiens [25]): 39.9 L | Vc/F (Homo sapiens [26]): 4220 L
SMILES: CCN(CC)CCCC(C)Nc1ccnc2cc(Cl)ccc12 (stereo unspecified) [CHLOROQUINE]
